# Measurements pooled from the literature.
# Target: MAP kinase-interacting serine/threonine-protein kinase 2 (MKNK2, Homo sapiens, UniProt Q9HBH9)
SMILES,assay,setting,remaining binding [%]
CCC(=O)N[C@@H]1CC[C@H](C(=O)N(C)c2ccc(-c3nc4ccccc4o3)cc2)C1,"cell-free assay, competition with immobilised ligand",1 µM,100
CC1CCCN1c1nccc(-c2cnn3ncccc23)n1 (stereo not shown),binding,1 µM,46
Cc1cnc(Nc2ccc(C(=O)N3CCC(N4CCCC4)CC3)cc2)nc1-c1cc2ccccc2s1,"binding, competition with immobilised ligand",1 µM,5.4
Cc1cnn2ncc(-c3ccnc(N(C)C)n3)c2c1,binding,1 µM,49
Nc1ncc2c(n1)-c1c([nH]c3ccc(C#CC4CC4)cc13)CCCC2,"binding, competition with immobilised ligand",1 µM,77
F[C@@H]1CCN(c2nccc(-c3cnn4ncccc34)n2)C1,binding,1 µM,68
CNC(=O)[C@@H]1CC[C@@H](n2c(-c3ccc4cnccc4c3)nc3ccc(C(=O)NCc4cccc(C(N)=O)c4)cc32)C1,"binding, competition with immobilised ligand",1 µM,100
CCN1CCN(Cc2ccc(C(=O)Nc3ccc(C)c(Oc4ccc5c(c4)CC(=O)N5)c3)cc2C(F)(F)F)CC1,"binding, competition with immobilised ligand",1 µM,95
N[C@H]1CCN(c2nccc(-c3cnn4ncccc34)n2)C1,binding,1 µM,21
O=C(NCCCN1CCOCC1)c1ccc(Nc2ncc(Cl)c(-c3ccc(Cl)s3)n2)cc1,"binding, competition with immobilised ligand",1 µM,55
COc1cnc(Nc2cccc(S(N)(=O)=O)c2)nc1N1CCN(c2ccccc2)CC1,"binding, competition with immobilised ligand",1 µM,59
C[C@H]1CCN(c2nccc(-c3cnn4ncccc34)n2)C1,binding,1 µM,2.3
FC(F)(F)c1ccc2c(c1)nc(-c1cccnc1)n2C1CC1,"cell-free assay, competition with immobilised ligand",1 µM,100
O=C(Nc1c[nH]nc1C(=O)NC1CCNCC1)c1cc(F)cc(F)c1,"binding, competition with immobilised ligand",1 µM,100
CO[C@H]1CC[C@H](CNc2ccc(S(=O)(=O)NC(=O)c3ccc(N4CCN(CC5=C(c6ccc(Cl)cc6)CC(C)(C)CC5)CC4)cc3Oc3cnc4[nH]ccc4c3)cc2[N+](=O)[O-])CC1,"cell-free assay, competition with immobilised ligand",1 µM,73
CN(C)c1nccc(-c2cnn3ncccc23)n1,binding,1 µM,28
C[C@@H](c1ccc(-n2cnc3c(N)ncnc32)cc1)N1CCc2nn(C)c(Cc3ccccc3)c2C1=O,"binding, competition with immobilised ligand",0.1 µM,62
O=C(O)c1cc(-c2ccc(C3CCNCC3)cc2)c2ccc(-c3ccc(C(F)(F)F)cc3)cc2c1,"cell-free assay, competition with immobilised ligand",1 µM,100
COc1cc(C(=O)N2CCC(N3CCN(C)CC3)CC2)ccc1Nc1ncc2c(n1)N(C)c1ccccc1C(=O)N2C,"binding, competition with immobilised ligand",10 µM,1.2
CNC(=O)c1ccc(Nc2ncc(C(F)(F)F)c(NCc3nccnc3N(C)S(C)(=O)=O)n2)cc1,"cell-free assay, competition with immobilised ligand",0.1 µM,100
FC(F)(F)Oc1cccc(-c2cnc3ccc(-c4ccncc4)nn23)c1,"cell-free assay, competition with immobilised ligand",5 µM,21
CNCc1ccccc1-c1csc([C@@H](C)Nc2nc(C)nc3cc(OC)c(OC)cc23)c1,"cell-free assay, competition with immobilised ligand",1 µM,63
C[C@@H]1CN(c2ccc3ncc(-c4ccc5[nH]nc(C6CC6)c5c4)n3n2)C[C@H](C)O1,"binding, competition with immobilised ligand",0.5 µM,45
CO[C@@H](C)c1c(Nc2ccc([C@H](N(C)C(=O)C3CCS(=O)(=O)CC3)C(F)(F)F)cc2)cnc2cc(Cl)nn12,"cell-free assay, competition with immobilised ligand",1 µM,100
O=C(c1ccc(Nc2ncc(Cl)c(-c3ccc(Cl)s3)n2)cc1)N1CCC(N2CCCC2)CC1,"binding, competition with immobilised ligand",1 µM,4.2
